# Only some compounds are listed: those with a hit (about 6.7% of all), similar ones and a draw of the others.
# NR3A LBD binder: modulates the human NR3A ligand-binding domain; NR3A LBD differential scanning fluorimetry, Tm shift; 0% = protein alone, 100% = glycine-bound protein; Tm shift relative to glycine control, % at 25 µM; hit rate 2.5% among 340,000;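 active = melting temperature shift of at least 10% of the positive control shift, at one fixed dose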
# PREPL inhibitor: inhibits the human prolyl oligopeptidase-like enzyme | Q4J6C6 | recombinant PREPL, fluorescence polarization activity-based probe | inhibition, % at 5.96 µM | hit rate 0.68% among 320,000 | AID 2751
# Target sequence (Q4J6C6 whole entry, looked up): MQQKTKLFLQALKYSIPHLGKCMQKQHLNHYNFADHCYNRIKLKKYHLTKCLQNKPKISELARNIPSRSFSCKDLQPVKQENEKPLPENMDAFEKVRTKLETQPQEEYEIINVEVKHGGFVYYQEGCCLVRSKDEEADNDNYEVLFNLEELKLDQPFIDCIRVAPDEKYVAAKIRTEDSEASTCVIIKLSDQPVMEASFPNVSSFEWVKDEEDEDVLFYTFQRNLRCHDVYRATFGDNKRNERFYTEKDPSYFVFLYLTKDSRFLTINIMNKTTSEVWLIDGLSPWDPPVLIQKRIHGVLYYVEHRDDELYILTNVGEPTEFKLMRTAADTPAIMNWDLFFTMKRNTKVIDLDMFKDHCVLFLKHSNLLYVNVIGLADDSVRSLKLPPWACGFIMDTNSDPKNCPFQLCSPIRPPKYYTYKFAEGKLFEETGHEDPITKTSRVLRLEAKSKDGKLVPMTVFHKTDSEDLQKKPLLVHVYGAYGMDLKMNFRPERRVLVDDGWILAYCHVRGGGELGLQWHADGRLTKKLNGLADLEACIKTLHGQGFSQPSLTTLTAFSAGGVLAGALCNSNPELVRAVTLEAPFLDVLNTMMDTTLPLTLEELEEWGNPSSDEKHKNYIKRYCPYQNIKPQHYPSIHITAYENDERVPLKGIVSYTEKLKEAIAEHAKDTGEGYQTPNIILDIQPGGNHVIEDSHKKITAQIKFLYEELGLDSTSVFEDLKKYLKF
# CSC inhib: blocks cancer stem cells; inhibition, % at 7.5 µM; cancer stem cell-like cells viability, luminescence; AID 2717; hit rate 1.1% among 300,000; in the data active = inhibition above about 75%; inconclusive = no clear call, values can overlap the other calls; tested in HMLE shEcad cells
# CHOP inhibitor: inhibitors of CHOP induction in ER stress response; inhibition, % at 10 µM; hit rate 3.8% among 220,000; AID 2732; CHO-K1 CHOP-promoter luciferase, tunicamycin-induced, 15-18 h;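 active = compounds that reduced the stress-induced luciferase reporter signal by more than about 70% of percent inhibition, limit read from the data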
# Beta cell apopt: beta cell apoptosis inhibition | AID 435005 | protection from apoptosis, % (test concentration not listed) | INS-1E cytokine-induced death, ATP luminescence, 48 h; percent of positive-control rescue, neutral wells zero | hit rate 0.8% among 300,000;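 active = Every replicate reaches about 75%, or at least half do and their mean reaches it too, limit read from the data; inconclusive = At least half of replicates reach the limit but their mean does not; inactive = Under half of replicates reach the limit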;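 also: higher means more ATP so stronger rescue from cytokine killing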
# T cruzi inh: T. cruzi replication inhibition; T. cruzi beta-gal in NIH3T3, luminescence, 90 h; inhibition, % (test concentration not listed); hit rate 1.4% among 300,000;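 active = mean inhibition across valid replicates above about 55%, limit read from the data; inconclusive = mean below that limit but half or more replicates reach it; inactive = mean below it, under half of replicates reach it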;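 also: signal also drops with host cell toxicity which is not excluded here; higher percent means less beta-gal luminescence so fewer parasites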
#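 Material: NIH/3T3 host cells with β-galactosidase reporter T. cruzi; Input: 5,000 host fibroblasts per well; Medium: DMEM, 2% fetal bovine serum; Compound: 50 nL DMSO compound solution per well; Schedule: 3 h host attachment, then at least 90 h co-culture; Detection: luminescent β-galactosidase signal after 60 min lysis.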
# PREPL inh cf: human PREPL inhibition, confirmation; inhibition, % at 5.96 µM; recombinant PREPL, fluorescence polarization activity probe; hit rate 67% among 2,000; shares compounds with PREPL inhibitor
# A number is an active result; . = inactive; ? = inconclusive; / = not tested or not shown. Rule as the data show it, unless noted: active = inhibition above about 43%; inactive = the rest.
SMILES,NR3A LBD binder,PREPL inhibitor,CSC inhib,CHOP inhibitor,Beta cell apopt,T cruzi inh,PREPL inh cf
CCCCn1c(N)c(N(CCOC)C(=O)COc2ccc(Cl)cc2)c(=O)[nH]c1=O,.,.,.,.,.,.,/
Cc1ccc(-c2csc(N3CCN(c4cc5c(cc4Cl)nc(-c4ccncc4)n5CCN4CCCCC4)CC3)n2)cc1,.,45,.,/,.,.,.
CCOC(=O)c1sc(N/N=C/c2cc(Br)c(O)c(OC)c2)nc1C,14,44,.,/,.,.,48
C#CCOCCOCCOCCNc1nc(N2CCN(C(=O)CCCCCCCCCCNC(=O)[C@H](CCCCN)n3cc(C)nn3)CC2)nc(N2CCN(C(=O)CCCCCCCCCCNC(=O)[C@@H]([C@H](C)CC)n3cc(CCCCCN)nn3)CC2)n1,/,52,168,/,94,/,45
COc1ccc(/C=N/NC(=O)c2cc3c(OC)ccc(OC)c3[nH]2)cc1O,.,.,.,/,.,.,/
O=S(=O)(c1ccc(NC(=S)N/N=C/c2ccc(O)c(O)c2)cc1)N1CCOCC1,.,.,.,.,.,.,/
COC(=O)c1ccc(NC(=O)c2cccc(Cl)c2)o1,.,.,.,.,.,.,/
FC(F)(F)c1cc(-c2ccc3c(c2)OCO3)nc(NCc2ccco2)n1,.,.,.,.,.,.,/
CC(C)C[C@@H]1CN=C(N)N1C[C@@H]1CCCN1C[C@@H](C(C)C)N1C[C@@H](Cc2ccccc2)N(CCCC2CCCC2)C1=N,.,60,/,/,/,/,51
CCN(C(=O)CCN1C(=O)S/C(=C\c2ccccc2)C1=O)C1CCS(=O)(=O)C1 (centres undefined),.,45,.,/,.,.,.
CCCN(C(=O)CSCc1ccccc1C)c1c(N)n(Cc2ccccc2)c(=O)[nH]c1=O,.,.,.,/,.,.,/
CC1(OC(=O)C2CCCC2)C(=O)C=C2C=C(c3ccsc3)N(CC3CC3)C=C2C1=O (centres undefined),.,43,.,.,.,.,.
O=C(Nc1ccc(Cl)cc1)c1cccs1,.,.,.,.,.,.,/
Cc1nc(-c2ccc(S(=O)(=O)Oc3ccc(Cl)cc3Cl)s2)cs1,.,.,.,.,/,.,/
CCOc1ncccc1C(=O)NCC(c1ccco1)N1CCCCC1 (centres undefined),.,.,.,/,.,/,/
CCC/C(O)=C1\C(=O)CCCC1=NCCc1c(C)[nH]c2ccc(OC)cc12,.,.,.,.,.,.,/
COc1cc2[nH]c3c(N4CCN(c5ccc(Cl)cc5)CC4)ncnc3c2cc1OC,.,95,.,.,.,.,75
C#CCOCCOCCOCCNc1nc(N2CCN(C(=O)CCCCCCCCCCNC(=O)[C@H]([C@@H](C)CC)n3cc(CCCCCN)nn3)CC2)nc(N2CCN(C(=O)CCCCCCCCCCNC(=O)[C@@H]([C@H](C)O)n3cc(C)nn3)CC2)n1,17,46,109,/,81,/,.
O=C(Nc1ccc(S(=O)(=O)N2CCCC2)cc1)c1ccc(Br)o1,.,.,.,/,.,.,/
O=C(c1ccc(-c2cc(O)c3ncccc3c2)cc1)N1CCNCC1,.,55,/,/,.,/,49
COc1ccc(CCNS(=O)(=O)c2cccc(C)c2)cc1OC,.,.,.,.,.,.,/
CCCCN1C(=N)N([C@@H](CN2CCC[C@H]2CN2C(N)=NC[C@@H]2Cc2ccccc2)C(C)C)C[C@H]1Cc1ccccc1,.,65,.,/,.,/,59
CCCc1cc(=O)oc2cc(C)cc(OC(C)C(=O)NCC(O)c3ccccc3)c12 (centres undefined),.,.,.,/,.,.,/
CC(=O)n1cc(/C=N/NC(=O)c2ccccc2Cl)c2ccccc21,.,.,.,/,.,.,/
Cc1ccc(NC(=O)NC2(C(=O)NCc3ccccc3)CCCCC2)cc1,.,.,.,.,.,.,/
SMILES,NR3A LBD binder,PREPL inhibitor,CSC inhib,CHOP inhibitor,Beta cell apopt,T cruzi inh,PREPL inh cf
CCn1nc(NS(=O)(=O)c2ccc([N+](=O)[O-])cc2)c2cc3ccccc3nc21,.,.,.,/,/,.,/
O=C(COc1cccc(Cl)c1)Nc1ccc(N2CCOCC2)cc1,.,46,.,.,.,.,47
O=C(C1=C[C@@H](c2ccc(Br)cc2)C[C@@H](OCCCCO)O1)N1CCN(Cc2ccccc2)CC1,.,63,.,.,.,.,57
O=C(NCCCN1CCN(Cc2ccccc2)CC1)C1CCN(c2nnc(-n3cccc3)s2)CC1,.,44,.,.,.,.,.
CCO[C@H]1OC(C(=O)N2CCN(Cc3ccc4c(c3)OCO4)CC2)=C[C@@H](c2csc3ccccc23)[C@@H]1CCCO,.,54,.,.,85,.,46
Cc1nn(CCCC(=O)Nc2cc(Oc3ccc(F)cc3)cc([N+](=O)[O-])c2)c(C)c1[N+](=O)[O-],.,.,.,.,.,.,/
O=C1OCCN1C(=O)[C@H]1[C@H](c2ccc([N+](=O)[O-])cc2)C(c2ccc(F)cc2)=NN1c1ccccc1,.,/,/,/,/,/,/
Cc1ccc(N=Cc2cccc(O)c2O)c(C)c1,/,56,?,.,.,?,.
COc1ccccc1NC(=O)COC(=O)c1cc2ccccc2cc1O,.,.,/,/,.,/,/
COc1ccccc1CCCNC(=O)C1CCC(=O)N(Cc2ccccc2F)C1 (centres undefined),.,.,.,/,.,.,/
Cc1cc(-c2ccc(C(C)C)c(S(=O)(=O)N3CCC(C)CC3)c2)on1,.,.,.,/,.,.,/
COc1ccc2c(CC(=O)Nc3ccc(N4CCOCC4)cc3)coc2c1,.,54,.,.,.,.,60
CCOC(=O)CC(=O)CSc1nc2c(c(-c3cccs3)c1C#N)CCC2,.,.,.,.,.,.,/
c1ccc(CN2CCN(c3ncccn3)CC2)cc1,.,.,.,/,.,.,/
CCOC(=O)c1c(C)[nH]c(C)c1C(=O)CSc1nc2ccccc2c(=O)n1-c1ccc(Cl)cc1,.,.,.,.,.,.,/
c1ccc2c(c1)nc(Nc1ccc3c(c1)OCO3)c1nnnn12,.,47,.,.,.,.,45
S=C(NCc1ccc2[nH]c3c(c2c1)CCCC3)Nc1ccccc1,.,.,/,.,.,.,/
C#CCOCCOCCOCCNc1nc(N2CCN(C(=O)CCCCCCCCCCNC(=O)Cn3cc(CCCCCN)nn3)CC2)nc(N2CCN(C(=O)CCCCCCCCCCNC(=O)[C@H](CO)n3cc(CCCCCN)nn3)CC2)n1,.,68,.,/,.,/,60
Cc1cccc(-c2ncc(CN3CCCC(CO)(Cc4ccccc4C)C3)cn2)c1 (centres undefined),.,.,.,.,.,.,/
O=C(CCn1c(=O)oc2cc(Cl)ccc21)Nc1ccc(N2CCOCC2)cc1,.,49,/,/,.,.,49
O=C(Nc1cc(Cl)ccc1N1CCCC1)C1=COCCO1,.,45,.,/,.,/,.
Cc1ccc(-c2csc(N3CCN(c4ccc5nc(-c6ccncc6)n(CCN6CCCCC6)c5c4)CC3)n2)cc1,.,.,.,/,.,.,/
O=[N+]([O-])c1cc(Cl)cc(/C=N/NC(=S)Nc2ccc(S(=O)(=O)N3CCOCC3)cc2)c1O,.,46,.,.,.,.,.
